Assay [1] concerns Rattus norvegicus. The experiment in a line: In vivo motor activity determined in rat at 1 mg/kg of ip administration. It counts as functional. The following applies: route intraperitoneal. Summed up:
(§1)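 Rat social interaction paradigm with total motor activity counts recorded in the same session. All compounds were given ip, with a saline-treated control group. Combination arms gave a 0.1 mg/kg agent together with a second agent at 1 mg/kg, both ip. Social interaction time (s) and motor counts are reported as mean ± SEM, with significance tested against saline control.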

For assay [2], the target named is T1, Adrenergic receptor alpha-1 (Rattus norvegicus, UniProt P15823+P23944+P43140).
T1 sequence (P15823 whole entry): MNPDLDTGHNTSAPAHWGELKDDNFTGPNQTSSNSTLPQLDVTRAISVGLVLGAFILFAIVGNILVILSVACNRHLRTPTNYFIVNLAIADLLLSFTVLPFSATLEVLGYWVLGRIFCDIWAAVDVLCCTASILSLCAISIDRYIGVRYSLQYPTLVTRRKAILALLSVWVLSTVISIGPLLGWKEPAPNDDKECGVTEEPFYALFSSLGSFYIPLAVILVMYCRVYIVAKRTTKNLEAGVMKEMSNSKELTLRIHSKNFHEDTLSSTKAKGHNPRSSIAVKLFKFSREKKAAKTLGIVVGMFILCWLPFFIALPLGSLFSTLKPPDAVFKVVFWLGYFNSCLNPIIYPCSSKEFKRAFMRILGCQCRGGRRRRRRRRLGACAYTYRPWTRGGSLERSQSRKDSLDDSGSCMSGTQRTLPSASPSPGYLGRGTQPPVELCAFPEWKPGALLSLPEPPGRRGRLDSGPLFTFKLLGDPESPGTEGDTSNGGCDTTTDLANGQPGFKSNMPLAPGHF
T1 sequence (P23944 whole entry): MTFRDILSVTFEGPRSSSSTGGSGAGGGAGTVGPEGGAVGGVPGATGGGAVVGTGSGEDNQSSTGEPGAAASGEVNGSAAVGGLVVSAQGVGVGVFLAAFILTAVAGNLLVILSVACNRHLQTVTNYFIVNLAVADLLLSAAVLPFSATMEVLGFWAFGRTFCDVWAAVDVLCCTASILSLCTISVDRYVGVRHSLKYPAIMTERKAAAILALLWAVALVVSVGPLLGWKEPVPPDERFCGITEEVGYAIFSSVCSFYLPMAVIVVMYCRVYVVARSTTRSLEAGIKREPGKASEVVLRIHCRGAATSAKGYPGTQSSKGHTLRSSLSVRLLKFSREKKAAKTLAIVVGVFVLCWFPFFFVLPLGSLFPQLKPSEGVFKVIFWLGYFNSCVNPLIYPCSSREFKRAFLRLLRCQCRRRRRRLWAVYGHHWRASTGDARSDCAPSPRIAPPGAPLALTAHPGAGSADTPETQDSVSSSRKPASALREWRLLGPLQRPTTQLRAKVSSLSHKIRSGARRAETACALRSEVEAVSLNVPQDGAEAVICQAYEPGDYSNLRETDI
T1 sequence (P43140 whole entry): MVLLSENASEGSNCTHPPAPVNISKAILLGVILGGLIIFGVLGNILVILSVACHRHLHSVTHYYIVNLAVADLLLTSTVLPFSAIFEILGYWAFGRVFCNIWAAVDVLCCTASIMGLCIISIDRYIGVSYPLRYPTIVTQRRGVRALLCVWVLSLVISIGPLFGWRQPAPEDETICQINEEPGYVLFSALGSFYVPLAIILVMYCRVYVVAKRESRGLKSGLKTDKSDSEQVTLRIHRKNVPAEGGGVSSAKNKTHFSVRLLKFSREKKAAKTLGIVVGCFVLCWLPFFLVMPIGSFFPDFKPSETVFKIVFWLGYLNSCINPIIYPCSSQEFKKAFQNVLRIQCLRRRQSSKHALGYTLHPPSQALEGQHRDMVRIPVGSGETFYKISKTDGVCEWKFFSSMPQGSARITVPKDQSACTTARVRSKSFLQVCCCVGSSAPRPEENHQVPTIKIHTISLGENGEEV
The experiment in a line: Inhibitory concentration required against alpha-1 adrenergic receptor in rat cortex using [3H]-WB- 4101.

Assay [3] addresses T2, Adrenergic receptor alpha-2 (Rattus norvegicus, UniProt P22086+P19328+P22909).
T2 sequence (P22086 whole entry): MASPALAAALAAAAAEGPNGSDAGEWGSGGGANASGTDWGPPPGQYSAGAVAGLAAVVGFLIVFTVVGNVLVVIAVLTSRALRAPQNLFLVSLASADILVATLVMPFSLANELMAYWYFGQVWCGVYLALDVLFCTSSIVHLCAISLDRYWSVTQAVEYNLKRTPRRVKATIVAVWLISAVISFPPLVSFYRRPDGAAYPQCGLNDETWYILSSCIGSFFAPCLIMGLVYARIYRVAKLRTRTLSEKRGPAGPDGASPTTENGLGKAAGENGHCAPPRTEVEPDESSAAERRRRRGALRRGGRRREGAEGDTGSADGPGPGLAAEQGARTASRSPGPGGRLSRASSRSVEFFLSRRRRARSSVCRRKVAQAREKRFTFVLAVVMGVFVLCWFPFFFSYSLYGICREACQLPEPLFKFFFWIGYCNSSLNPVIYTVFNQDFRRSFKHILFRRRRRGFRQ
T2 sequence (P19328 whole entry): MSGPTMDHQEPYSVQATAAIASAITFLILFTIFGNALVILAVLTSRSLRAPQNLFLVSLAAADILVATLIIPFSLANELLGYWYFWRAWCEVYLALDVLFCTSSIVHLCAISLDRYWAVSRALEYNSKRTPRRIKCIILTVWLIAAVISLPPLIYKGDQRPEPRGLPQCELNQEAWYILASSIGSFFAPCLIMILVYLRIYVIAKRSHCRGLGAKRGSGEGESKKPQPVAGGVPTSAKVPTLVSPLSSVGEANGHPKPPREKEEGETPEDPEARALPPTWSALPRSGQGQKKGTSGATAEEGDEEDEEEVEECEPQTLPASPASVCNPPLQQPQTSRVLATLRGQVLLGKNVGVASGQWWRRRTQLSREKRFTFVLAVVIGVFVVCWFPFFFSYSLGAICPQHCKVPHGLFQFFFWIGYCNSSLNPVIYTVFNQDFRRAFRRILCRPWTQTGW
T2 sequence (P22909 whole entry): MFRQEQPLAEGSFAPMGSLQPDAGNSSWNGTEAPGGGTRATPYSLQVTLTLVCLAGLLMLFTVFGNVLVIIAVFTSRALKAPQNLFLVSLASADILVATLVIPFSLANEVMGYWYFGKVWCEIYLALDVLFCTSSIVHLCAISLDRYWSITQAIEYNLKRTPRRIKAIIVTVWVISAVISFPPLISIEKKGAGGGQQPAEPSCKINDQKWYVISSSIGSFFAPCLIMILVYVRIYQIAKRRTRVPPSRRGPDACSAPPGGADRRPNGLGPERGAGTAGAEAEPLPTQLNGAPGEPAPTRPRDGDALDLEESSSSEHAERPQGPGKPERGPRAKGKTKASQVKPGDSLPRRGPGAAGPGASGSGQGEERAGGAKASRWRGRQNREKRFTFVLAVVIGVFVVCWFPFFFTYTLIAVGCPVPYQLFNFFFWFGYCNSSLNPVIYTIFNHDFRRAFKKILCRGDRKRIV
The experiment in a line: Inhibitory concentration required against Alpha-2 adrenergic receptor in rat cortex [3H]clonidine.

Assay [4] concerns the target Serotonin 2 (5-HT2) receptor (Rattus norvegicus, UniProt P30994+P08909+P14842). The experiment in a line: Inhibitory concentration required against 5-hydroxytryptamine 2 receptor in rat cortex using [3H]spiperone.
The test system of assay [5] is Rattus norvegicus. The experiment in a line: Social interaction time determined in vivo in rat at 1 mg/kg of ip administration. It counts as functional. The following applies: route intraperitoneal. Summed up: as §1
Assay [6] has as its target Sodium-dependent serotonin transporter (Rattus norvegicus, UniProt P31652). The experiment in a line: Inhibitory concentration required against 5-HT uptake in rat cortex.
In assay [7] the target is 5-hydroxytryptamine receptor 1B (Rattus norvegicus, UniProt P28564). The experiment in a line: Inhibitory concentration required against 5-hydroxytryptamine 1B receptor in rat striatum using [3H]5-HT. The assay is classed as tissue-based.
Chain of 5-hydroxytryptamine receptor 1B (P28564 whole entry): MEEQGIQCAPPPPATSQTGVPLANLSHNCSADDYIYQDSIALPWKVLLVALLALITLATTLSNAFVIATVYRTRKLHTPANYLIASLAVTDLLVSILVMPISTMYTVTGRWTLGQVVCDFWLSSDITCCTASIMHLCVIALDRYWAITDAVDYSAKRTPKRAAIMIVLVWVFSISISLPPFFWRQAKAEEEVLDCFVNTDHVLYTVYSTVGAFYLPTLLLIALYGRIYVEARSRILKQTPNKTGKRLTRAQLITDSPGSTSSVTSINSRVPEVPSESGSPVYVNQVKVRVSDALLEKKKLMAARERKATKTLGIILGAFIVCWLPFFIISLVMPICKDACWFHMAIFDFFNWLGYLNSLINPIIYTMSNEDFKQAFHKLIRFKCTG
The next assay deals with D(2) dopamine receptor (Rattus norvegicus, UniProt P61169). The experiment in a line: Inhibitory concentration required against Dopamine receptor D2 in rat striatum. The assay is classed as tissue-based.
Chain of D(2) dopamine receptor (P61169 whole entry): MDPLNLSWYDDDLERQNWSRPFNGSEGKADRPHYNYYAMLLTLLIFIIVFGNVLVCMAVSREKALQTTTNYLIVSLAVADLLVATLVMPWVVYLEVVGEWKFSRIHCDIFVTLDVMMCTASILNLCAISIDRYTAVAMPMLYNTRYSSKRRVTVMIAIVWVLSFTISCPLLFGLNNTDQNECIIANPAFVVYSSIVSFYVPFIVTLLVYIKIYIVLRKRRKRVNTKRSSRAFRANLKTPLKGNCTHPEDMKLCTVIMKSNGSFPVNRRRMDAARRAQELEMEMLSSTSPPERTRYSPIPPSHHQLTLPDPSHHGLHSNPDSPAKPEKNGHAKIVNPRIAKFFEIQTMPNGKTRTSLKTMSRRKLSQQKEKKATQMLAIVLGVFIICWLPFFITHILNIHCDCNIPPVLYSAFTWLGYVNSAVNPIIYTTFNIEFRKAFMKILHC
Assay [8] concerns the target T3, 5-hydroxytryptamine receptor 1A (Rattus norvegicus, UniProt P19327).
T3 sequence (P19327 whole entry): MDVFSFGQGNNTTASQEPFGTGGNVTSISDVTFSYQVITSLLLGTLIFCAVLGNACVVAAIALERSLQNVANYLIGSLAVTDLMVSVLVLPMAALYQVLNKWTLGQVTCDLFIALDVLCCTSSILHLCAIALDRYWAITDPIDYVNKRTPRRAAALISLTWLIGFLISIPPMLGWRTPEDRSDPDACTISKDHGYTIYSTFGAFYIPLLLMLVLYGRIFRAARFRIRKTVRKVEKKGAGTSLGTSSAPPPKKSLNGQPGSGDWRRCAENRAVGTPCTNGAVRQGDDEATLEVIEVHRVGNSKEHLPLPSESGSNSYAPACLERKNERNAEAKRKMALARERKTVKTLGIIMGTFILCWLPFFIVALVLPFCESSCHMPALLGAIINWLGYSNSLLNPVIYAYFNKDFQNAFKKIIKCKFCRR
The experiment in a line: Inhibition of the 5-hydroxytryptamine 1A receptor in rat dorsal raphe.

Assay [9] relates to Rattus norvegicus. The experiment in a line: Social interaction time determined in vivo in rat at 0.1 mg/kg of ip administration. It counts as functional. The following applies: route intraperitoneal. The gist of the method:
as §1

Assay [10] concerns Rattus norvegicus. The experiment in a line: In vivo motor activity determined in rat at 0.1 mg/kg of ip administration. The following applies: route intraperitoneal. It counts as functional. Summed up:
as §1

Assay [11] deals with Rattus norvegicus. The experiment in a line: In vivo motor activity determined in rat at 1.7 + 1 mg/kg of ip administration. The assay is classed as functional. The following applies: route intraperitoneal. The gist of the method: (§2)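 Rats dosed i.p. against a saline-treated control group. Social interaction time (s) and total motor activity (counts) were recorded in the same social-interaction session and reported as mean ± SEM, with significance tested against saline control.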

Assay [12] relates to Rattus norvegicus. The experiment in a line: Social interaction time determined in vivo in rat at 1.7 + 1 mg/kg of ip administration. The assay is classed as functional. The settings on record: route intraperitoneal. Summed up:
as §2

In assay [13] the test system is Rattus norvegicus. The experiment in a line: Social interaction time determined in vivo rat at 1.7 mg/kg of ip administration. It counts as functional. The following applies: route intraperitoneal. Summed up: as §2
Assay [14] deals with Rattus norvegicus. The experiment in a line: In vivo motor activity determined in rat at 1.7 mg/kg of ip administration. The following applies: route intraperitoneal. It counts as functional. Summed up:
as §2

The source of these data is ChEMBL document CHEMBL1136272, “Development of a presynaptic 5-HT1A antagonist” (Bioorg Med Chem Lett, 2003).

As a reminder, the IC50 is the midpoint of a concentration-inhibition curve. Read a low IC50 as greater potency.

Chain of Sodium-dependent serotonin transporter (P31652 whole entry): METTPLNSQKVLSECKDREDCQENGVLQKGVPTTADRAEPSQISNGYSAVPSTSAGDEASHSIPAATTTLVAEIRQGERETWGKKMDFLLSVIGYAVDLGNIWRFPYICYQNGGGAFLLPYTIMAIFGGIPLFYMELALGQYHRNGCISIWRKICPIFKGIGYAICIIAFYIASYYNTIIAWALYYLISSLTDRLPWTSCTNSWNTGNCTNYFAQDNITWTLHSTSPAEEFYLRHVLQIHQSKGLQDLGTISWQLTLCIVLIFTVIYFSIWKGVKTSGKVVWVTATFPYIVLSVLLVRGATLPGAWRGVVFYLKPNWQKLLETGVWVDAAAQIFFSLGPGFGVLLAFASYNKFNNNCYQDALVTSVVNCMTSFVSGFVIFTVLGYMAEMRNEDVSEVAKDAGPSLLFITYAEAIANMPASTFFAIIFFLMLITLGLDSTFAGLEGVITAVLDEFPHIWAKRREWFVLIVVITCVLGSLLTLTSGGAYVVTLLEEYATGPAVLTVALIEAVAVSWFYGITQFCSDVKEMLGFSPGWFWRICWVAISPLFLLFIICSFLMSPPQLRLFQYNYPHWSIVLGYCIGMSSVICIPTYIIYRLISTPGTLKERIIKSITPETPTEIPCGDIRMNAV

`COc1cccc(CN2CCN(C3CCC(O)(c4ccc5c(c4)OCO5)CC3)CC2)c1` (configuration not stated) yielded a Motor activity in the assay on Rattus norvegicus [1] of 5140 Counts. Also, the concentration for half-maximal inhibition (IC50) in assay [2] was 1500 nM; in assay [3], 1100 nM; in assay [4] it was 28000 nM; in [6], 3000 nM; in assay [7], more than 100000 nM; on D(2) dopamine receptor, 4800 nM. Moreover, the IC50 in assay [8] was determined as 2.2 nM. Moreover, the Time in the assay on Rattus norvegicus [5] came to 65 s.

For `OC1(c2ccc3c(c2)OCO3)CCC(N2CCN(Cc3ccccc3)CC2)CC1` (configuration not stated), the Time in the assay with Rattus norvegicus [9] was found to be 104 s. Besides, the IC50 was 700 nM in [2]; 410 nM in [3]; 11000 nM in assay [4]; more than 1000 nM in assay [6]; more than 1000 nM in assay [7]; 1700 nM against D(2) dopamine receptor. The IC50 in assay [8] stood at 20 nM. In the assay on Rattus norvegicus [10], this compound displayed a Motor activity of 4700 Counts.

For the compound `CN1C(=O)CN=C(c2ccccc2)c2cc(Cl)ccc21.COc1cccc(CN2CCN(C3CCC(O)(c4ccc5c(c4)OCO5)CC3)CC2)c1` (configuration not stated), in the assay with Rattus norvegicus [11], the Motor activity was 4900 Counts. Also, the Time in the assay with Rattus norvegicus [12] was 113 s.

Consider `CN1C(=O)CN=C(c2ccccc2)c2cc(Cl)ccc21` [DIAZEPAM], for which, in the assay with Rattus norvegicus [13], the Time was 120 s. In the assay with Rattus norvegicus [14], this compound displayed a Motor activity of 5100 Counts.
